# ChEMBL document CHEMBL1240354, “Efficacy of posaconazole against three clinical Aspergillus fumigatus isolates with mutations in the cyp51A gene” (Antimicrob Agents Chemother, 2010)
# Experiments:
# [1] = Cmax in CD1 mouse infected with wild type Aspergillus fumigatus at 64 mg/kg, po qd for 14 days measured after 24 hrs post last dose by HPLC analysis; assay type: ADME, organism-based; parameters: dose 64 mg/kg, route oral; settings: in vivo
# Method in brief: (§1)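 Female CD-1 mice (4-5 weeks, 20-22 g) were infected via the lateral tail vein with the wild-type isolate. Oral posaconazole was given once daily from 24 h. On treatment day 2, orbital blood was taken predose and 0.5-24 h postdose, 3 mice per time point. Plasma was assayed by HPLC-fluorescence. Cmax was observed directly. AUC0–24 used the log-linear trapezoidal rule, and CL = dose/AUC0–24.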
# [2] = tested on: Aspergillus fumigatus; test: Antifungal activity against Aspergillus fumigatus isolate AZN 8196 harboring wild type Cyp51A protein by broth microdilution method; assay type: functional
# Method in brief: (§2)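 Broth microdilution followed CLSI M38A. Isolates were stored in 10% glycerol broth at −80°C and revived on Sabouraud dextrose agar with 0.02% chloramphenicol for 5 to 7 days at 35°C before testing.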
# [3] = Apparent oral clearance in CD1 mouse infected with wild type Aspergillus fumigatus at 1 mg/kg, po qd for 14 days measured after 24 hrs post last dose by HPLC analysis; assay type: ADME, organism-based; parameters: dose 1 mg/kg, route oral; settings: in vivo; method in brief: as §1
# [4] = Tmax in CD1 mouse infected with wild type Aspergillus fumigatus at 1 mg/kg, […] by HPLC analysis; assay type: ADME, organism-based; parameters: dose 1 mg/kg, route oral; settings: in vivo, po
# [5] = Apparent oral clearance in CD1 mouse infected with wild type Aspergillus fumigatus at 16 mg/kg, po qd for 14 days measured after 24 hrs post last dose by HPLC analysis; assay type: ADME, organism-based; parameters: dose 16 mg/kg, route oral; settings: in vivo; method in brief: as §1
# [6] = tested on: Aspergillus fumigatus; test: Antifungal activity against Aspergillus fumigatus isolate V52-35 harboring TR L98H mutation in Cyp51A protein infected in CD1 mouse assessed as 50% effective pharmacodynamic index administered orally qd for 14 days measured post last dose; assay type: functional
# Method in brief: (§3)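 EI50 came from fitting a variable-slope Hill equation to AUC0–24/MIC ratio versus 14-day survival. AUCs were taken from the PK study in wild-type-infected mice at each dose (1-64 mg/kg oral, once daily). Ratios were log10-transformed before analysis.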
# [7] = tested on: Mus musculus; test: Dose normalised AUC in CD1 mouse infected with wild type Aspergillus fumigatus at 64 mg/kg, po qd for 14 days measured after 24 hrs post last dose by HPLC analysis; assay type: ADME, organism-based; parameters: time < 24 hr, dose 64 mg/kg, route oral; settings: in vivo; method in brief: as §1
# [8] = Plasma concentration in CD1 mouse infected with wild type Aspergillus fumigatus at 1 mg/kg, […] by HPLC analysis; assay type: ADME, organism-based; parameters: dose 1 mg/kg, route oral; settings: po
# [9] = AUC in CD1 mouse infected with wild type Aspergillus fumigatus at 16 mg/kg, po qd for 14 days measured after 24 hrs post last dose by HPLC analysis; assay type: ADME, organism-based; parameters: time < 24 hr, dose 16 mg/kg, route oral; settings: plasma; method in brief: as §1
# [10] = tested on: Aspergillus fumigatus; test: Antifungal activity against Aspergillus fumigatus isolate V28-77 harboring M220I mutation in Cyp51A protein infected in CD1 mouse assessed as increase in mouse survival rate administered orally qd for 14 days measured on day 15 post fungal infection; assay type: functional, organism-based
# Method in brief: (§4)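 Female CD-1 mice (4-5 weeks, 20-25 g, 11 per group) received an LD90 conidial inoculum of each isolate IV via the tail vein. Conidia were harvested in PBS/0.1% Tween 80, gauze-filtered and hemacytometer-counted. Posaconazole oral solution (1, 4, 16, 64 mg/kg) was given by gavage once daily for 14 days from 24 h post-infection; controls received saline. Survival was compared by log rank test, with survivors euthanized on day 15.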
# [11] = AUC in CD1 mouse infected with wild type Aspergillus fumigatus at 4 mg/kg, po qd for 14 days measured after 24 hrs post last dose by HPLC analysis; assay type: ADME, organism-based; parameters: time < 24 hr, dose 4 mg/kg, route oral; settings: plasma; method in brief: as §1
# [12] = tested on: Aspergillus fumigatus; test: Antifungal activity against Aspergillus fumigatus isolate V28-77 harboring M220I mutation in Cyp51A protein by broth microdilution method; assay type: functional; method in brief: as §2
# [13] = Plasma concentration in CD1 mouse infected with wild type Aspergillus fumigatus at 4 mg/kg, […] by HPLC analysis; assay type: ADME, organism-based; parameters: dose 4 mg/kg, route oral; settings: po
# [14] = tested on: Aspergillus fumigatus; test: Antifungal activity against Aspergillus fumigatus isolate V52-35 harboring TR L98H mutation in Cyp51A protein infected in CD1 mouse assessed as increase in mouse survival rate administered orally qd for 14 days measured on day 15 post fungal infection; assay type: functional, organism-based; method in brief: as §4
# [15] = tested on: Aspergillus fumigatus; test: Antifungal activity against Aspergillus fumigatus isolate V59-73 harboring G54W mutation in Cyp51A protein infected in CD1 mouse assessed as increase in mouse survival rate administered orally qd for 14 days measured on day 15 post fungal infection; assay type: functional; method in brief: as §4
# [16] = Tmax in CD1 mouse infected with wild type Aspergillus fumigatus at 4 mg/kg, […] by HPLC analysis; assay type: ADME, organism-based; parameters: dose 4 mg/kg, route oral; settings: in vivo, po
# [17] = tested on: Aspergillus fumigatus; test: Antifungal activity against wild type Aspergillus fumigatus infected in CD1 mouse assessed as increase in mouse survival rate administered orally qd for 14 days measured on day 15 post fungal infection; assay type: functional, organism-based; method in brief: as §4
# [18] = tested on: Aspergillus fumigatus; test: Antifungal activity against Aspergillus fumigatus isolate V52-35 harboring TR L98H mutation in Cyp51A protein by broth microdilution method; assay type: functional; method in brief: as §2
# [19] = tested on: Aspergillus fumigatus; test: Antifungal activity against Aspergillus fumigatus isolate V28-77 harboring M220I mutation in Cyp51A protein infected in CD1 mouse assessed as 50% effective pharmacodynamic index administered orally qd for 14 days measured post last dose; assay type: functional; method in brief: as §3
# [20] = Cmax in CD1 mouse infected with wild type Aspergillus fumigatus at 4 mg/kg, po qd for 14 days measured after 24 hrs post last dose by HPLC analysis; assay type: ADME, organism-based; parameters: dose 4 mg/kg, route oral; settings: in vivo; method in brief: as §1
# [21] = Plasma concentration in CD1 mouse infected with wild type Aspergillus fumigatus at 16 mg/kg, […] by HPLC analysis; assay type: ADME, organism-based; parameters: dose 16 mg/kg, route oral; settings: po
# [22] = Tmax in CD1 mouse infected with wild type Aspergillus fumigatus at 64 mg/kg, […] by HPLC analysis; assay type: ADME, organism-based; parameters: dose 64 mg/kg, route oral; settings: in vivo, po
# [23] = Apparent oral clearance in CD1 mouse infected with wild type Aspergillus fumigatus at 4 mg/kg, po qd for 14 days measured after 24 hrs post last dose by HPLC analysis; assay type: ADME, organism-based; parameters: dose 4 mg/kg, route oral; settings: in vivo; method in brief: as §1
# [24] = Tmax in CD1 mouse infected with wild type Aspergillus fumigatus at 16 mg/kg, […] by HPLC analysis; assay type: ADME, organism-based; parameters: dose 16 mg/kg, route oral; settings: in vivo, po
# [25] = Cmax in CD1 mouse infected with wild type Aspergillus fumigatus at 16 mg/kg, po qd for 14 days measured after 24 hrs post last dose by HPLC analysis; assay type: ADME, organism-based; parameters: dose 16 mg/kg, route oral; settings: in vivo; method in brief: as §1
# [26] = tested on: Mus musculus; test: Dose normalised AUC in CD1 mouse infected with wild type Aspergillus fumigatus at 1 mg/kg, po qd for 14 days measured after 24 hrs post last dose by HPLC analysis; assay type: ADME, organism-based; parameters: time < 24 hr, dose 1 mg/kg, route oral; settings: in vivo; method in brief: as §1
# [27] = tested on: Mus musculus; test: Dose normalised AUC in CD1 mouse infected with wild type Aspergillus fumigatus at 4 mg/kg, po qd for 14 days measured after 24 hrs post last dose by HPLC analysis; assay type: ADME, organism-based; parameters: time < 24 hr, dose 4 mg/kg, route oral; settings: in vivo; method in brief: as §1
# [28] = Cmax in CD1 mouse infected with wild type Aspergillus fumigatus at 1 mg/kg, po qd for 14 days measured after 24 hrs post last dose by HPLC analysis; assay type: ADME, organism-based; parameters: dose 1 mg/kg, route oral; settings: in vivo; method in brief: as §1
# [29] = AUC in CD1 mouse infected with wild type Aspergillus fumigatus at 1 mg/kg, po qd for 14 days measured after 24 hrs post last dose by HPLC analysis; assay type: ADME, organism-based; parameters: time < 24 hr, dose 1 mg/kg, route oral; settings: plasma; method in brief: as §1
# [30] = Plasma concentration in CD1 mouse infected with wild type Aspergillus fumigatus at 64 mg/kg, […] by HPLC analysis; assay type: ADME, organism-based; parameters: dose 64 mg/kg, route oral; settings: po
# [31] = tested on: Aspergillus fumigatus; test: Ratio of AUC to MIC for wild type Aspergillus fumigatus infected in CD1 mouse; assay type: functional
# Method in brief: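 The ratio was calculated as AUC0–24 from the mouse PK study (oral posaconazole once daily, 1 to 64 mg/kg) divided by the CLSI M38A broth microdilution MIC.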
# [32] = AUC in CD1 mouse infected with wild type Aspergillus fumigatus at 64 mg/kg, po qd for 14 days measured after 24 hrs post last dose by HPLC analysis; assay type: ADME, organism-based; parameters: time < 24 hr, dose 64 mg/kg, route oral; settings: plasma; method in brief: as §1
# [33] = Apparent oral clearance in CD1 mouse infected with wild type Aspergillus fumigatus at 64 mg/kg, po qd for 14 days measured after 24 hrs post last dose by HPLC analysis; assay type: ADME, organism-based; parameters: dose 64 mg/kg, route oral; settings: in vivo; method in brief: as §1
# [34] = tested on: Mus musculus; test: Dose normalised AUC in CD1 mouse infected with wild type Aspergillus fumigatus at 16 mg/kg, po qd for 14 days measured after 24 hrs post last dose by HPLC analysis; assay type: ADME, organism-based; parameters: time < 24 hr, dose 16 mg/kg, route oral; settings: in vivo; method in brief: as §1
# [35] = tested on: Aspergillus fumigatus; test: Antifungal activity against Aspergillus fumigatus isolate V59-73 harboring G54W mutation in Cyp51A protein by broth microdilution method; assay type: functional; method in brief: as §2
smiles,measurement,setting,value
CC[C@@H]([C@H](C)O)n1ncn(-c2ccc(N3CCN(c4ccc(OC[C@@H]5CO[C@@](Cn6cncn6)(c6ccc(F)cc6F)C5)cc4)CC3)cc2)c1=O [POSACONAZOLE],Cmax,[1],17.8 µg/mL
same,MIC,[2],0.031 mg/L
same,CL/F,[3],0.1 L/h/kg
same,Tmax,[4],4 h
same,CL/F,[5],0.1 L/h/kg
same,Activity,[6],321
same,AUC,[7],4.64 kg·h/L
same,concentration,[8],0.11 µg/mL
same,AUC at 24 h,[9],159 µg·h/mL
same,Activity,[10],Dose-dependent effect
same,AUC at 24 h,[11],45.1 µg·h/mL
same,MIC,[12],0.5 mg/L
same,concentration,[13],0.94 µg/mL
same,Activity,[14],Dose-dependent effect
same,Activity,[15],Dose-dependent effect
same,ED50,"[15]; isolate V59-73, po",29 mg/kg
same,Tmax,[16],2 h
same,Activity,[17],Dose-dependent effect
same,MIC,[18],0.5 mg/L
same,Activity,[19],321
same,Cmax,[20],3.11 µg/mL
same,concentration,[21],2.7 µg/mL
same,Tmax,[22],8 h
same,CL/F,[23],0.09 L/h/kg
same,Tmax,[24],8 h
same,Cmax,[25],9.03 µg/mL
same,AUC,[26],10.2 kg·h/L
same,AUC,[27],11.3 kg·h/L
same,Cmax,[28],0.98 µg/mL
same,AUC at 24 h,[29],10.2 µg·h/mL
same,concentration,[30],9.33 µg/mL
same,RatioAUC/MIC,[31],1000
same,AUC at 24 h,[32],297 µg·h/mL
same,CL/F,[33],0.22 L/h/kg
same,AUC,[34],9.96 kg·h/L
same,MIC,[35],> 16 mg/L
C[C@@H](c1ncncc1F)[C@](O)(Cn1cncn1)c1ccc(F)cc1F [VORICONAZOLE],MIC,[2],0.25 mg/L
same,MIC,[12],0.25 mg/L
same,MIC,[18],2 mg/L
same,MIC,[35],0.125 mg/L
C[C@@H]1[C@H](O)[C@@H](C)/C=C/C=C/C=C/C=C/C=C/C=C/C=C/[C@H](O[C@@H]2O[C@H](C)[C@@H](O)[C@H](N)[C@@H]2O)C[C@@H]2O[C@](O)(C[C@@H](O)C[C@@H](O)[C@H](O)CC[C@@H](O)C[C@@H](O)CC(=O)O[C@H]1C)C[C@H](O)[C@H]2C(=O)O [AMPHOTERICIN B],MIC,[2],0.5 mg/L
same,MIC,[12],0.5 mg/L
same,MIC,[18],0.5 mg/L
same,MIC,[35],0.5 mg/L
